The text below walks through data of ChEMBL document CHEMBL4152387, “Discovery of a Potent Grp94 Selective Inhibitor with Anti-Inflammatory Efficacy in a Mouse Model of Ulcerative Colitis” (J Med Chem, 2018).

Data set [1] deals with Mus musculus. The data set can be described thus: Subacute toxicity in C57BL/6 mouse assessed as effect on kidneys at 30 to 90 mg/kg, ip qd for 2 weeks by hematoxylin and eosin staining analysis. The format is organism-based. To be noted: in vivo, 336 h.
In data set [2] the test system is Mus musculus. The experiment in a line: Anti-inflammatory activity in ip dosed C57BL/6 mouse model of DSS-induced ulcerative colitis assessed reduction in TNFalpha levels in serum co-administrated once daily with DSS measured on day 7 post dose by ELISA. The format is functional, organism-based. In a few lines:
(§1)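 DSS colitis in male C57BL/6 mice (3% DSS in water, 7 days, ip qd co-dosing, vehicle controls). Serum and colons taken at sacrifice on day 7; colon homogenate supernatants and serum assayed for mouse TNFα and IL-6 by ELISA kits; n = 5 samples per group.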
For orientation: In an ELISA, binding on a coated surface is turned into a signal by an enzyme label.

A short description of data set [3]: Inhibition of FITC-geldanamycin binding to dog GST-tagged GRP94 N41 deletion mutant (69 to 337 residues) expressed in Escherichia coli BL21star (DE3) after 4 hrs by GM-FITC-based FP assay. The arrangement: species or system Canis lupus familiaris.
Data set [4] addresses T1, Heat shock protein HSP 90-alpha (Homo sapiens, UniProt P07900). The data set can be described thus: Binding affinity to human His-tagged HSP90alpha N-terminal domain (1 to 236 residues) expressed in Escherichia coli BL21star (DE3) association constant by biolayer interferometry. The conditions noted are these: read-out: K. In a few lines:
(§2)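 Biotinylated His-tagged N-terminal protein, labelled in PBS pH 7.4 at one molar ratio with excess biotin removed by overnight dialysis, was loaded at 400 nM final onto streptavidin biosensors pre-wetted 10 min in kinetics buffer (PBS, 0.05% BSA, 0.01% Tween-20). Four compound concentrations in kinetics buffer were then tested for binding, with all data collected at 30 °C.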
For orientation: In BLI a coated tip is dipped into the sample, and binding shifts an interference pattern.

In data set [5] the target is T1, Heat shock protein HSP 90-alpha. The experiment in a line: Binding affinity to human His-tagged HSP90alpha N-terminal domain (1 to 236 residues) expressed in Escherichia coli BL21star (DE3) by biolayer interferometry. The essentials: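 His-tagged Hsp90N biotinylated in PBS pH 7.4 (one molar ratio), dialysed overnight, immobilized at 400 nM on streptavidin sensors; kinetics buffer PBS, 0.05% BSA, 0.01% Tween-20; four compound concentrations; 30 °C biolayer interferometry.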

For data set [6], the species on record is Canis lupus familiaris. The experiment in a line: Inhibition of FITC-geldanamycin binding to dog GST-tagged GRP94 N41 deletion mutant (69 to 337 residues) expressed in Escherichia coli BL21star (DE3) at 100 uM after 4 hrs by FP assay relative to control.
The subject of data set [7] is Mus musculus. The experiment in a line: Anti-inflammatory activity in C57BL/6 mouse model of DSS-induced ulcerative colitis assessed reduction in TLR9 expression in colonic tissues at 10 to 30 mg/kg, ip qd co-administrated with DSS measured on day 7 post dose. The class given is functional, organism-based. The essentials: (§3)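 DSS colitis in male C57BL/6 mice (3% DSS, 7 days, ip qd 10 or 30 mg/kg, vehicle controls); colons flash-frozen at day 7, homogenized in lysis buffer with protease/phosphatase inhibitors. Equal protein by BCA run on SDS-PAGE, PVDF, 1% BSA block, primary antibodies 37 °C 1 h then 4 °C overnight, DyLight 800 secondary, infrared scan; β-actin loading control.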

Data set [8] has as its system Mus musculus. The experiment in a line: Anti-inflammatory activity in C57BL/6 mouse model of DSS-induced ulcerative colitis assessed reduction in colonic tissue damage at 10 to 30 mg/kg, ip qd co-administrated with DSS measured on day 7 post dose. The format is functional, organism-based. In a few lines:
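Male C57BL/6 mice (20−22 g), n = 8 per group, 3% DSS in drinking water 7 days plus ip qd dosing at 10 or 30 mg/kg; vehicle controls. Sacrificed at day 7, colons collected; colon length measured and H&E-stained colon sections examined.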

Data set [9] has as its system Mus musculus. The data set can be described thus: In-vivo inhibition of HSP90/HSP70 pathway in C57BL/6 mouse model of DSS-induced ulcerative colitis assessed as effect on Akt expression in colonic tissues at 10 to 30 mg/kg, ip qd co-administrated with DSS measured on day 7 post dose. The format is organism-based. The essentials:
as §3

Data set [10] in a line: Binding affinity to dog His-tagged biotinylated GRP94 N41 deletion mutant (69 to 337 residues) expressed in Escherichia coli BL21star (DE3) by biolayer interferometry. The arrangement: species or system Canis lupus familiaris. The essentials:
(§4)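 His-tagged Grp94N biotinylated at one molar ratio in PBS pH 7.4, dialysed overnight, loaded at 400 nM on streptavidin biosensors after 10 min prewetting in PBS, 0.05% BSA, 0.01% Tween-20. Four compound concentrations in this buffer tested; binding recorded at 30 °C by biolayer interferometry.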

For data set [11], the system named is Mus musculus. The data set can be described thus: Subacute toxicity in C57BL/6 mouse assessed as effect on liver at 30 to 90 mg/kg, ip qd for 2 weeks by hematoxylin and eosin staining analysis. The format is organism-based. The conditions noted are these: in vivo, 336 h.
For data set [12], the system named is Mus musculus. The experiment in a line: Anti-inflammatory activity in ip dosed C57BL/6 mouse model of DSS-induced ulcerative colitis assessed reduction in IL6 levels in colonic tissues co-administrated once daily with DSS measured on day 7 post dose by ELISA. The class given is functional, organism-based. In a few lines: as §1
The subject of data set [13] is Mus musculus. The data set can be described thus: Anti-inflammatory activity in C57BL/6 mouse model of DSS-induced ulcerative colitis assessed reduction in p65 expression in colonic tissues at 10 to 30 mg/kg, ip qd co-administrated with DSS measured on day 7 post dose. The class given is functional, organism-based. The essentials:
as §3

Data set [14] deals with Mus musculus. The data set can be described thus: Subacute toxicity in C57BL/6 mouse assessed as effect on heart at 30 to 90 mg/kg, ip qd for 2 weeks by hematoxylin and eosin staining analysis. The conditions noted are these: in vivo, 336 h. The class given is organism-based.
Data set [15] concerns Mus musculus. The data set can be described thus: Subacute toxicity in C57BL/6 mouse assessed as effect on spleen at 30 to 90 mg/kg, ip qd for 2 weeks by hematoxylin and eosin staining analysis. The conditions noted are these: in vivo, 336 h. The class given is organism-based.
For data set [16], the system named is Mus musculus. The data set can be described thus: Anti-inflammatory activity in ip dosed C57BL/6 mouse model of DSS-induced ulcerative colitis assessed reduction in IL6 levels in serum co-administrated once daily with DSS measured on day 7 post dose by ELISA. The format is functional, organism-based. In a few lines:
as §1

The subject of data set [17] is Mus musculus. The experiment in a line: Anti-inflammatory activity in C57BL/6 mouse model of DSS-induced ulcerative colitis assessed reduction in disease activity index at 10 to 30 mg/kg, ip qd co-administrated with DSS measured until day 7 post dose. The class given is functional, organism-based. In a few lines:
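Male C57BL/6 mice (20−22 g), n = 8 per group, 3% DSS in drinking water for 7 days with ip qd dosing at 10 or 30 mg/kg; vehicle for normal and disease controls. Body weight, stool consistency and rectal bleeding recorded daily; DAI scored from weight loss, stool consistency and stool blood.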

Data set [18] has as its target T1, Heat shock protein HSP 90-alpha. The data set can be described thus: Binding affinity to human His-tagged HSP90alpha N-terminal domain (1 to 236 residues) expressed in Escherichia coli BL21star (DE3) dissociation constant by biolayer interferometry. To be noted: read-out: K. The essentials:
as §2

For data set [19], the species on record is Canis lupus familiaris. The experiment in a line: Binding affinity to dog His-tagged biotinylated GRP94 N41 deletion mutant (69 to 337 residues) expressed in Escherichia coli BL21star (DE3) assessed as association constant by biolayer interferometry. In a few lines:
as §4

For data set [20], the system named is Mus musculus. The data set can be described thus: Anti-inflammatory activity in C57BL/6 mouse model of DSS-induced ulcerative colitis assessed mortality at 10 mg/kg, ip qd co-administrated with DSS measured on day 7 post dose. The format is functional, organism-based. In a few lines: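 Male C57BL/6 mice (20−22 g), randomized, n = 8 per group; 3% DSS (36−50 KD) in drinking water for 7 days, with compound given ip once daily alongside; normal and disease controls received vehicle. Deaths counted at day 7.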

Data set [21] in a line: Ratio of Kd for human His-tagged biotinylated HSP90alpha N-terminal domain (1 to 236 residues) to Kd for dog His-tagged biotinylated GRP94 N41 deletion mutant (69 to 337 residues).

Structures are written as SMILES. Calls of active or inactive are those of the source. No cut-off for these calls is given here. Where only a bound is given, the exact number is not on record here.

`CC(C)c1ccc(-c2ccc(N[C@H]3CC[C@H](O)CC3)c(C(N)=O)c2)cc1`: the Activity entry with Mus musculus [1] is “Non-Toxic”; with Mus musculus [2], “Dose-dependent effect”; with Mus musculus [9] it was “Non-Toxic”; in the data set on Mus musculus [11] it was “Non-Toxic”; in the data set with Mus musculus [12], “Dose-dependent effect”; with Mus musculus [14], “Non-Toxic”. The results for the Activity entry in the data set on Mus musculus [15] and in the data set with Mus musculus [16] were “Non-Toxic” and “Dose-dependent effect”, respectively. This compound also registered an IC50 in data set [3] of 0.002 µM. In [4], the kon came to 1680 M⁻¹ s⁻¹. In addition, the Kd was determined as 20.6 µM in [5] and 0.0196 µM in [10]. The compound also came in with an inhibition in the data set filed under Canis lupus familiaris [6] of 100%. Moreover, the outcome with Mus musculus [7], in the data set on Mus musculus [13] and in the data set with Mus musculus [17] was Active. Besides, the outcome with Mus musculus [8] and in the data set on Mus musculus [20] was inactive. The koff in data set [18] stood at 0.0345 s⁻¹. For the same compound, the K in the data set listed under Canis lupus familiaris [19] stood at 6.38 ×10⁵ /M/s. Moreover, in data set [21], the Ratio was above 1000.

One may read the IC50 as the concentration that gives 50% inhibition. In general, Kd refers to the equilibrium constant for the complex coming apart. Low values mean a tighter complex, high ones a looser complex. By inhibition is commonly meant the relative decrease from the control value, in per cent.
